ChEMBL document CHEMBL4152277, “Structure-activity relationships of β-hairpin mimics as modulators of amyloid β-peptide aggregation” (Eur J Med Chem, 2018)
Activity calls are given as the source filed them. No cut-off for these calls is given here.

How the values were obtained:
[1] = biological target: Amyloid-beta precursor protein (Homo sapiens) (UniProt P05067); experiment: Inhibition of amyloid beta (1 to 42) (unknown origin) aggregation assessed as increase in time of half-life of aggregation at 10 uM using compound dissolved in DMSO measured after 42 hrs by Thioflavin T fluorescence assay relative to control; parameters: scale not given: the % may be the effect or the level left
Method in brief: (§1)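 Aβ1-42 dissolved in 1% aqueous ammonia at 1 mM, diluted to 0.2 mM in 10 mM Tris-HCl, 100 mM NaCl pH 7.4 just before use. Final 10 µM peptide added to 40 µM ThT with compound (final DMSO 0.5% v/v), room temperature. Triplicate wells, ex/em 440/480 nm for 42 h, read 2–4 times on different days. t1/2 extension and plateau F reduction are computed as % of peptide-alone values.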

[2] = biological target: Amyloid-beta precursor protein (Homo sapiens) (UniProt P05067); experiment: Inhibition of amyloid beta (1 to 42) (unknown origin) aggregation assessed as reduction in intensity of fluorescence plateau of aggregation at 10 uM using compound dissolved in DMSO measured after 42 hrs by Thioflavin T fluorescence assay relative to control; parameters: scale not given: the % may be the effect or the level left; method in brief: as §1
[3] = biological target: Amyloid-beta precursor protein (Homo sapiens) (UniProt P05067); experiment: Inhibition of amyloid beta (1 to 42) (unknown origin) aggregation assessed as reduction in intensity of fluorescence plateau of aggregation at 100 uM using compound dissolved in DMSO measured after 42 hrs by Thioflavin T fluorescence assay relative to control; parameters: scale not given: the % may be the effect or the level left; method in brief: as §1
[4] = biological target: Amyloid-beta precursor protein (Homo sapiens) (UniProt P05067); experiment: Inhibition of amyloid beta (1 to 42) (unknown origin) aggregation assessed as increase in time of half-life of aggregation at 100 uM using compound dissolved in DMSO measured after 42 hrs by Thioflavin T fluorescence assay relative to control; parameters: scale not given: the % may be the effect or the level left; method in brief: as §1
[5] = biological target: Amyloid-beta precursor protein (Homo sapiens) (UniProt P05067); experiment: Inhibition of amyloid beta (1 to 42) (unknown origin) aggregation assessed as increase in time of half-life of aggregation at 100 uM using compound dissolved in water measured after 42 hrs by Thioflavin T fluorescence assay relative to control; parameters: scale not given: the % may be the effect or the level left
Method in brief: (§2)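 ThT kinetics of 10 µM Aβ1-42 (from 1 mM ammonia stock, diluted in 10 mM Tris-HCl, 100 mM NaCl, pH 7.4) with 40 µM ThT at room temperature. Compound is dissolved in water (0.5% v/v) rather than DMSO and used at 10:1 compound/peptide. Fluorescence 440/480 nm over 42 h. t1/2 and plateau F are expressed as % change versus peptide alone.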

[6] = biological target: Amyloid-beta precursor protein (Homo sapiens) (UniProt P05067); experiment: Inhibition of amyloid beta (1 to 42) (unknown origin) aggregation assessed as increase in time of half-life of aggregation at 1 uM using compound dissolved in DMSO measured after 42 hrs by Thioflavin T fluorescence assay relative to control; method in brief: as §1
[7] = biological target: Amyloid-beta precursor protein (Homo sapiens) (UniProt P05067); experiment: Inhibition of amyloid beta (1 to 42) (unknown origin) aggregation assessed as reduction in intensity of fluorescence plateau of aggregation at 100 uM using compound dissolved in water measured after 42 hrs by Thioflavin T fluorescence assay relative to control; parameters: scale not given: the % may be the effect or the level left; method in brief: as §2
[8] = biological target: Amyloid-beta precursor protein (Homo sapiens) (UniProt P05067); experiment: Inhibition of amyloid beta (1 to 42) (unknown origin) aggregation assessed as reduction in intensity of fluorescence plateau of aggregation at 1 uM using compound dissolved in DMSO measured after 42 hrs by Thioflavin T fluorescence assay relative to control; parameters: scale not given: the % may be the effect or the level left; method in brief: as §1
[9] = biological target: Amyloid-beta precursor protein (Homo sapiens) (UniProt P05067); experiment: Inhibition of amyloid beta (1 to 42) (unknown origin) aggregation at 100 uM after 42 hrs by uranyl acetate staining based transmission electron microscopic method
Method in brief: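 Samples are prepared as for ThT: 10 µM Aβ1-42 in 10 mM Tris-HCl, 100 mM NaCl pH 7.4, ±100 µM compound, incubated 42 h. Aliquots adsorbed 2 min on 300-mesh carbon grids, washed, dried, negatively stained 45 s and imaged by TEM.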

[10] = biological target: Amyloid-beta precursor protein (Homo sapiens) (UniProt P05067); experiment: Inhibition of amyloid beta (1 to 42) (unknown origin) oligomerization assessed as amyloid beta monomer level at 100 uM after 12 hrs by capillary electrophoresis method (reference value: 0%); parameters: scale not given: the % may be the effect or the level left
Method in brief: (§3)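 Aβ1-42 reconstituted at 100 µM final in 20 mM phosphate pH 7.4 with 2.5% v/v DMSO (compound stock or control), compound at 10:1 ratio. Profiles taken at 0, 2, 6 and 12 h. CE in fused silica capillary, 80 mM phosphate pH 7.4, −30 kV, 20°C, UV 190 nm. Monomer peak area is related to that of peptide alone at 0 h.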

[11] = biological target: Amyloid-beta precursor protein (Homo sapiens) (UniProt P05067); experiment: Inhibition of amyloid beta (1 to 42) (unknown origin) oligomerization assessed as increase in amyloid beta monomer level at 100 uM up to 2 hrs by capillary electrophoresis method; method in brief: as §3
[12] = biological target: Amyloid-beta precursor protein (Homo sapiens) (UniProt P05067); experiment: Inhibition of amyloid beta (1 to 42) (unknown origin) aggregation at 1 to 100 uM treated immediately or 3 hrs after fibrillization kinetics by Thioflavin T fluorescence assay
Method in brief: (§4)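 Same ThT set-up (10 µM Aβ1-42, 40 µM ThT, Tris-HCl/NaCl pH 7.4, room temperature, 440/480 nm), except compound is added at the start of kinetics or 3, 19 or 44 h after it. Tested at 1:1 and 10:1 compound/peptide ratios.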

[13] = biological target: Amyloid-beta precursor protein (Homo sapiens) (UniProt P05067); experiment: Inhibition of amyloid beta (1 to 42) (unknown origin) oligomerization assessed as amyloid beta monomer level at 100 uM after 6 hrs by capillary electrophoresis method (reference value: 4%); parameters: scale not given: the % may be the effect or the level left; method in brief: as §3
[14] = biological target: Amyloid-beta precursor protein (Homo sapiens) (UniProt P05067); experiment: Inhibition of amyloid beta (1 to 42) (unknown origin) aggregation at 1 to 100 uM treated at 19 to 44 hrs after fibrillization kinetics by Thioflavin T fluorescence assay; method in brief: as §4

Chain of Amyloid-beta precursor protein (Homo sapiens) (P05067 whole entry): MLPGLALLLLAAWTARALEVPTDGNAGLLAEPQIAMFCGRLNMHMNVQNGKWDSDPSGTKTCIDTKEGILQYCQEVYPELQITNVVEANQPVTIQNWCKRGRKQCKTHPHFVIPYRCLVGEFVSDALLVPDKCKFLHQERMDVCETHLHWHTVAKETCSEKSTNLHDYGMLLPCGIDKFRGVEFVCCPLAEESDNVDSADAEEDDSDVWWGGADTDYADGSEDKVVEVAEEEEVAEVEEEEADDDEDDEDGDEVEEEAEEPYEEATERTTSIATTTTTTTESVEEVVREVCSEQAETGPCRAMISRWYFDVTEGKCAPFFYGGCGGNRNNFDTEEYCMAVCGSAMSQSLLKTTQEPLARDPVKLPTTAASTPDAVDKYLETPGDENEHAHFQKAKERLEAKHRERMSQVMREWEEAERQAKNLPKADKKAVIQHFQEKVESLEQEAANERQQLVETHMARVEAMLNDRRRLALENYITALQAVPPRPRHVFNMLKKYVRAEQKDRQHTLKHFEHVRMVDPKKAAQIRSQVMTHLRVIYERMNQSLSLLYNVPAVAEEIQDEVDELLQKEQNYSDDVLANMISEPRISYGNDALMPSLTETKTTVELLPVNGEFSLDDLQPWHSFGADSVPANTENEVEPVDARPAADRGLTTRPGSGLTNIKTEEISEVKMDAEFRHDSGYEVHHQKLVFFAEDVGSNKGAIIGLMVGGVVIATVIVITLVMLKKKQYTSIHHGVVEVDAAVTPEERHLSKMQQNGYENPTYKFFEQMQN

Activity [1] | Activity [2] | Activity [3] | Activity [4] | Activity [5] | Activity [6] | Activity [7] | Activity [8] | inhibition [9] | Activity [10] | inhibition [11] | inhibition [12] | Activity [13] | inhibition [14] | Structure (SMILES)
13% | inactive | 43% | 29% | – | – | – | – | – | – | – | – | – | – | COc1ccc(NC(C)=O)cc1C(=O)NNC(=O)[C@H](CCCCN)NC(=O)[C@@H]1CCCN1[C@@H]1CN(C(=O)[C@@H](NC(=O)[C@H](C)N)C(C)C)CC[C@H]1NC(=O)OC(C)(C)C
inactive | inactive | 23% | inactive | – | – | – | – | – | – | – | – | – | – | COC(=O)[C@@H]1CCCN1[C@@H]1CNCC[C@H]1NS(=O)(=O)c1ccc(C)cc1
inactive | inactive | inactive | inactive | – | – | – | – | – | – | – | – | – | – | COc1ccc(NC(C)=O)cc1C(=O)NNC(=O)[C@H](CCCCNC(=O)OCc1ccccc1)NC(=O)[C@@H]1CCCN1[C@@H]1CN(C(=O)[C@@H](NC(=O)[C@H](C)NC(=O)OC(C)(C)C)C(C)C)CC[C@H]1NS(=O)(=O)c1ccc(C)cc1
23% | inactive | inactive | 59% | – | – | – | – | – | – | – | – | – | – | COc1ccc(NC(C)=O)cc1C(=O)NNC(=O)[C@H](CCCCN)NC(=O)[C@@H]1CCCN1[C@@H]1CN(C(=O)[C@@H](NC(=O)[C@H](C)NC(=O)OC(C)(C)C)C(C)C)CC[C@H]1NS(=O)(=O)c1ccc(C)cc1
inactive | inactive | 32% | 30% | 58% | inactive | 35% | inactive | – | – | – | – | – | – | COc1ccc(NC(C)=O)cc1C(=O)NNC(=O)[C@H](CCCCN)NC(=O)[C@@H]1CCCN1[C@@H]1CN(C(=O)[C@@H](NC(=O)[C@H](C)NC(=O)[C@@H](N)C(C)C)C(C)C)CC[C@H]1NS(=O)(=O)c1ccc(C)cc1
inactive | inactive | 18% | inactive | – | – | – | – | – | – | – | – | – | – | COc1ccc(NC(C)=O)cc1C(=O)NNC(=O)[C@H](CCCCN)NC(=O)[C@@H]1CCCN1[C@@H]1CN(C(=O)[C@@H](NC(=O)[C@H](C)N)C(C)C)CC[C@H]1N
27% | inactive | 54% | 56% | – | – | – | – | Active | – | – | – | – | – | COc1ccc(NC(C)=O)cc1C(=O)NNC(=O)[C@H](CCCCN)NC(=O)[C@@H]1CCCN1[C@@H]1CN(C(=O)[C@@H](NC(=O)[C@H](C)N)C(C)C)CC[C@H]1NS(=O)(=O)c1ccc(N)cc1
36% | 38% | 66% | 76% | 96% | inactive | 81% | 38% | Active | 31% | inactive | Active | 49% | inactive | COc1ccc(NC(C)=O)cc1C(=O)NNC(=O)[C@H](CCCCN)NC(=O)[C@@H]1CCCN1[C@@H]1CN(C(=O)[C@@H](NC(=O)[C@H](C)N)C(C)C)CC[C@H]1NS(=O)(=O)c1ccc(C)cc1
inactive | 90% | 97% | inactive | – | – | – | – | – | – | – | – | – | – | CSCC[C@H](NC(=O)[C@H](CC(C)C)NC(=O)CN)C(=O)N[C@H](C(=O)NCC(=O)N1CC[C@@H](NS(=O)(=O)c2ccc(C)cc2)[C@H](N2CCC[C@H]2C(=O)N[C@@H](CCCCN)C(=O)N[C@@H](CC(C)C)C(=O)N[C@H](C(=O)N[C@@H](Cc2ccccc2)C(=O)N[C@@H](Cc2ccccc2)C(N)=O)C(C)C)C1)C(C)C
